# Only some compounds are listed: those with a hit (about 2.2% of all), similar ones and a draw of the others.
# Jurkat NFkB inh = inhibitors of the PMA/ionomycin-induced NF-kB reporter in Jurkat cells | PMA/ionomycin-induced NF-kB luciferase reporter, luminescence | inhibition, % at 4 µM | actives 0.53% (n = 330,000) | AID 435003; in the data active = inhibition above about 50%
# miR-122 sensor = miR-122 inhibition in Huh7 cells; actives 0.3% (n = 340,000); AID 602342; activation (reporter increase), % at 12.5 µM; Huh7 miR-122 Renilla luciferase sensor, 48 h; neutral wells = 0, positive control = 100;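 active = mean replicate activation score at least 90 and every replicate individually at or above 90; inconclusive = only one of the two criteria met; inactive = neither criterion met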;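 note: higher luciferase means less miR-122 activity so hits act as miR-122 inhibitors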
# FGF22 binding = shifts melting point of recombinant human FGF22 | Q9HCT0 | recombinant FGF22 thermal shift, SYPRO orange fluorescence; percent of sucrose octasulfate shift, DMSO zero | activity (Tm shift, normalised), % at 9.99 µM | actives 1.5% (n = 340,000) | AID 651658;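 active = mean Tm shift, scaled 0 neutral to 100 positive control, at about 1.3% or above, every replicate too, limit read from the data; inconclusive = no clear call, values can overlap the other calls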
# Target sequence (Q9HCT0 whole entry, looked up): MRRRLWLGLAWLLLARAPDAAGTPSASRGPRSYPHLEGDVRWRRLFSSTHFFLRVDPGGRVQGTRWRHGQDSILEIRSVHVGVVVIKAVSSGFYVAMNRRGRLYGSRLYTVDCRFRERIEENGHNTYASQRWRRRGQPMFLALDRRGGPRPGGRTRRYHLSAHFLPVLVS
# NR2E3 ag-1 = human photoreceptor-specific nuclear receptor agonism; Q9Y5X4; CHO-S Gal4-NCOR/VP16-NR2E3 two-hybrid, luciferase; inhibition of corepressor binding, % at 3.98 µM; actives 0.35% (n = 360,000);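 active = inhibition above the mean of all tested compounds plus 3 SD, cut at about 70% in these data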;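 note: 0% = DMSO with NR2E3 transfected cells and 100% = cells lacking NR2E3 construct; higher means lower luciferase signal from less NR2E3 corepressor binding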
# 697 NFkB inh = lowers PMA/ionomycin-induced NF-kB signal in 697 B cells | 697 B-cell NF-kB luciferase reporter, 16 h | inhibition, % at 4 µM | actives 0.33% (n = 330,000) | AID 435022; in the data active = inhibition above about 35%
# NR2E3 ag-2 = agonists of human nuclear receptor NR2E3; actives 0.12% (n = 320,000); GST-NR2E3/biotin-RetCOR TR-FRET, 1536-well; inhibition of corepressor binding, % at 4.78 µM; Q9Y5X4;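 active = percent inhibition above the cutoff of mean plus 3 SD of all tested compounds, set per screening campaign, cut at about 20% in these data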;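 note: 0% = DMSO wells and 100% = biotin wells as full block of FRET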
#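 system = GST-tagged NR2E3 plus biotinylated RetCOR corepressor | input = 1.35 nM GST-NR2E3 | also added = 7 nM biotin-RetCOR | schedule = 5 h incubation at 4 °C | measured by = TR-FRET with europium anti-GST and streptavidin-D2, 340 nm excitation | read-out = percent loss of FRET ratio relative to control wells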
# An asterisk follows results filed as active; u = inconclusive; x = no result given; [ ] = another dose, or the depositor's remark.
SMILES,Jurkat NFkB inh,miR-122 sensor,FGF22 binding,NR2E3 ag-1,697 NFkB inh,NR2E3 ag-2
O=C(NCCc1ccccc1)c1n[nH]c(=O)c2ccccc12,-9.6,1.1,43.2*,-16.5,-2.7,0.8
CC1=Nc2ccccc2N=C(N)C1c1ccccc1 (stereo not given),-2.2,-6.0,43.6*,-115.6,-9.6,4.8
C[C@H](CO)N1C[C@H](C)[C@@H](CN(C)Cc2ccc(C(=O)Nc3ccccc3N)cc2)Oc2c(NC(=O)Nc3ccccc3)cccc2C1=O,x,97.4*[16.7 µM],-0.3,x,x,x
COc1ccc(S(=O)(=O)NCc2cccnc2)cc1OC,-2.5,x,0.0,6.5,2.7,-1.1
CCOC(=O)C1(CCc2ccccc2)CCN(C(=O)CCc2cnn(C)c2)CC1,-9.3,-8.5,44.2*,-3.9,-2.5,3.3
C=C[C@]1(C)C=C2CC[C@H]3[C@@](C)(CCC[C@@]3(C)C(=O)O)[C@@H]2CC1,6.7,4.9,x,14.6,-1.0,x
CC1=Nc2cc(C(=O)NCCCOC(C)C)ccc2Sc2ccccc21,24.0,67.3,43.0*,-7.0,-0.6,0.8
CCNC(=O)C[C@H]1C=C[C@H](NS(=O)(=O)c2ccc(F)cc2)[C@@H](CO)O1,x,-3.3[16.7 µM],x,x,x,x
OCC1CCCN(C2CCN(Cc3nc(Cc4cccc(C(F)(F)F)c4)no3)CC2)C1 (stereo not given),-13.2,4.1,43.3*,9.9,-20.8,-0.2
COc1ccc(-n2nnnc2SCC(=O)c2ccc(O)c(O)c2)cc1,8.3,3.5,x,10.4,-73.3,-1.5
C[C@H](CO)N1C[C@H](C)[C@H](CN(C)Cc2ccc(Cl)c(Cl)c2)Oc2ccc(N(C)C)cc2C1=O,x,3.5[16.7 µM],-0.7,x,x,x
Cc1c(Cl)c(=O)n2c(=O)c(Cl)c(C)n12,4.5,0.6,43.7*,-9.0,-1.7,0.2
COc1ccccc1S(=O)(=O)N1CC[C@@H]2[C@H](CO)Nc3ccc(Br)cc3[C@@H]21,x,3.0[16.7 µM],0.1,x,x,x
Cc1cccc(OCC(=O)NCC(c2cccs2)N2CCOCC2)c1 (stereo not given),11.0,x,-0.7,-10.5,-4.7,4.3
O=C1NC(=S)SC1=Cc1ccccc1C(=O)O,x,-2.0,1.6*,-25.2,x,x
O=C(COc1ccccc1Br)Nc1ccccc1C(F)(F)F,8.3,-13.2,43.0*,-20.1,-3.5,-3.6
CCOC(=O)C1(CCCc2ccccc2)CCN(C(=O)[C@@H]2C[C@@H](C)NC(=S)N2)CC1,8.3,-5.7,51.7*,-2.5,-7.1,2.8
O=S(=O)(c1ccc(S(=O)(=O)N2CCCC2)cc1)N1CCCCCC1,0.4,8.0,0.2,15.8,-7.6,4.9
COC(=O)C[C@H]1C[C@H]2c3cc(NC(=O)C4CCC4)ccc3O[C@H]2[C@@H](CO)O1,x,4.3[16.7 µM],-0.2,x,x,x
Cc1nn(-c2ccccc2)c(Cl)c1/C=N/NC(=O)CNC(=O)c1ccccc1Cl,-8.8,3.9,43.9*,-3.7,0.4,3.9
C[C@@H]1CN([C@H](C)CO)C(=O)c2cccc(NC(=O)c3ccc(-c4nccs4)cc3)c2O[C@@H]1CN(C)C(=O)Nc1ccccc1,x,14.4[16.7 µM],3.2*,x,x,x
COc1cc2c(cc1OC)C(NC(=O)C(F)(F)F)CNC2=O (stereo not given),-1.2,x,43.0*,-2.6,-1.9,1.4
Cn1c(-c2ccccc2)c[n+]2c1-c1ccccc1C2,18.8,x,44.7*,-2.4,5.5,3.6
O=C(CSc1ccc(F)cc1)N1CCN(S(=O)(=O)c2ccccc2)CC1,9.9,-7.4,43.5*,-2.8,-6.0,3.4
COc1ccc(CN(C(=O)c2ccc(-c3ccccc3)[nH]2)C(C(=O)NCC2CCCO2)c2ccc(C)o2)cc1 (stereo not given),-4.2,230.2*,x,-6.4,24.8,0.8
COCCNC(=O)Cc1ccc(Br)cc1,0.0,0.5,x,8.5,5.9,2.0
CCOC(=O)c1ccc(NC(=O)C2CC(=O)N=C(N)S2)cc1 (stereo not given),-10.2,-10.9,43.3*,21.1,0.5,4.0
C[C@H](O)C#Cc1cnc2c(c1)C(=O)N([C@@H](C)CO)C[C@H](C)[C@@H](CN(C)C(=O)Nc1ccc(C(F)(F)F)cc1)O2,x,x,-0.3,x,x,x
CCOC(=O)C1=C(C)N=c2s/c(=C3\C(=O)Nc4ccccc43)c(=O)n2C1c1ccc2c(c1)OCO2 (stereo not given),3.6,91.1*,x,-1.4,-1.8,-1.2

# Bioassay records (PubChem BioAssay)
